Assay results: ChEMBL document CHEMBL1649306, “Arylimidamide DB766, a potential chemotherapeutic candidate for Chagas' disease treatment” (Antimicrob Agents Chemother, 2010)
Calls of active or inactive are those of the source. The rule behind the calls is not given here.

Legend:
Mus musculus [1] = assay: Toxicity in […](H-2k) mouse assessed as effect on GPT level at 100 mg/kg/day, po; assay type: organism-based; set-up: route oral; details: in vivo
Mus musculus [2] = assay: Cytotoxicity against Swiss-Webster mouse assessed as effect on creatine kinase at 100 mg/kg/day measured after 14 days postinfection; assay type: organism-based; details: in vivo, 336 h
Trypanosoma cruzi [3] = assay: Antitrypanosomal activity against Trypanosoma cruzi Y bloodstream forms infected in Swiss-Webster mouse assessed as reduction in parasite-induced weight loss at 100 mg/kg/day, ip administered 5 days postinfection for 10 consecutive days measured after 120 days; assay type: functional, organism-based
In short: (§1)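 Body weight of infected, treated mice followed from 0 to 120 dpi.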

Trypanosoma cruzi [4] = assay: Antitrypanosomal activity against Trypanosoma cruzi Y bloodstream forms infected in Swiss-Webster mouse assessed as survival rate of mouse at 100 mg/kg/day, ip administered 8 days postinfection measured on day 120; assay type: functional; details: route intraperitoneal
In short: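 Every-other-day i.p. dosing (5 doses, each 48 h apart) of 100 mg/kg/day in male Swiss mice inoculated with 10^4 Y-strain bloodstream trypomastigotes, n ≥ 6 parasitemia-positive animals. Mortality recorded daily up to 120 dpi as cumulative percentage.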

Trypanosoma cruzi [5] = assay: Antitrypanosomal activity against Trypanosoma cruzi Y infected in Swiss-Webster mouse assessed as decrease in parasite load at 100 mg/kg/day, ip administered 5 days post-infection for 10 consecutive days measured on day 120; assay type: functional; details: route intraperitoneal
In short: (§2)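 Male Swiss mice infected i.p. with 10^4 Y strain bloodstream forms. Given 0.2 ml i.p. at 5 and 8 dpi, or daily for 10 days from 5 dpi; reference drug given by gavage. Parasitemia measured by the Pizzi-Brener method, cumulative mortality checked daily to 120 dpi, n ≥ 6 per group.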

Trypanosoma cruzi [6] = assay: Antitrypanosomal activity against bloodstream forms of Trypanosoma cruzi Y after 2 hrs by light microscopy in presence of 96% mouse blood; assay type: functional, organism-based
In short: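 Bloodstream trypomastigotes held at 4°C in freshly isolated mouse blood (96%) with serial dilutions up to 32 μM. Live motile parasites counted by light microscopy in a Neubauer chamber, giving an IC50 for each exposure time.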

Trypanosoma cruzi [7] = assay: Antitrypanosomal activity against bloodstream forms of Trypanosoma cruzi Y after 24 hrs by light microscopy; assay type: functional, organism-based
In short: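 Bloodstream trypomastigotes from infected Swiss mice at peak parasitemia, 5.0 × 10^6 cells/ml in RPMI 1640 with 5% FBS. Exposed at 37°C to serial dilutions from 0 to 32 μM. Motile live parasites counted by light microscopy in a Neubauer chamber, then IC50 calculated.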

Trypanosoma cruzi [8] = assay: Antitrypanosomal activity against bloodstream forms of Trypanosoma cruzi YuYu after 24 hrs by light microscopy in presence of 50% mouse blood; assay type: functional, organism-based
In short: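 Bloodstream trypomastigotes kept at 4°C for 24 h in freshly isolated 50% mouse blood with serial dilutions (up to 32 μM). Motile live parasites counted in a Neubauer chamber by light microscopy; IC50 calculated as concentration reducing parasite number by 50%.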

Trypanosoma cruzi [9] = assay: Antitrypanosomal activity against Trypanosoma cruzi Y epimastigotes after 24 hrs by light microscopy; assay type: functional, organism-based
In short: (§3)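 Epimastigotes from 5-day exponential cultures, 5 × 10^6 parasites/ml in LIT medium, incubated at 28°C up to 96 h with DB766 0 to 32 μM or Bz 0 to 250 μM. Counted daily in a Neubauer chamber. IC50 averaged from at least three determinations in duplicate.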

Trypanosoma cruzi [10] = assay: Antitrypanosomal activity against Trypanosoma cruzi 875 epimastigotes after 24 hrs by light microscopy; assay type: functional, organism-based; details: Trypanosoma cruzi, 875, 24 h; in short: as §3
Trypanosoma cruzi [11] = assay: Antitrypanosomal activity against Trypanosoma cruzi 956 epimastigotes after 24 hrs by light microscopy; assay type: functional, organism-based; details: Trypanosoma cruzi, 956, 24 h; in short: as §3
[12] = Cardiotoxicity against Swiss-Webster mouse cardiomyocytes assessed as creatine kinase cardiac isotype level by MTT assay; assay type: toxicity, Heart, Cardiomyocyte; details: read-out: LC50 (the source's name)
In short: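 Embryonic cardiomyocytes from Swiss mice, uninfected, exposed to 0 to 96 μM in DMEM at 37°C. Viability followed by CK-MB released into culture supernatant, alongside light-microscopy checks of morphology and spontaneous contraction; assays at least three times in duplicate.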

Trypanosoma cruzi [13] = assay: Antitrypanosomal activity against bloodstream forms of Trypanosoma cruzi Y infected in Swiss mouse cardiomyocytes assessed as parasite mitochondrial swelling at 10 ug/ml after 24 hrs by transmission electron microscopy; assay type: functional, organism-based
In short: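 Y-strain bloodstream trypomastigotes treated 2 to 24 h at 37°C. Fixed 60 min at 4°C in 2.5% glutaraldehyde in 0.1 M cacodylate, pH 7.2. Postfixed 1 h at 4°C in 1% OsO4 with 0.8% potassium ferricyanide. Acetone-dehydrated, Epon-embedded, sections stained with uranyl acetate and lead citrate, ultrastructure examined by TEM.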

Mus musculus [14] = assay: Toxicity in male Swiss-Webster mouse assessed as mortality at cumulative dose of 200 mg/kg, ip measured after 48 hrs; assay type: organism-based; set-up: dose 200 mg/kg, route intraperitoneal; details: in vivo
In short: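 Uninfected 8–10-week-old female and male Swiss Webster and C3H/He (H-2k) mice injected i.p. on day 1 every 2 h with escalating doses: 5, 15, 30, 50 and 100 mg/kg (cumulative 20, 50, 100, 200 mg/kg). Toxic and subtoxic signs inspected on days 2–3 per OECD guidelines; tolerated dose set at 48 h.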

Trypanosoma cruzi [15] = assay: Antitrypanosomal activity against Trypanosoma cruzi Y bloodstream forms infected in Swiss-Webster mouse assessed as survival of mouse at 50 mg/kg/day, ip p administered 5 days postinfection for 10 consecutive days measured on day 120; assay type: functional, organism-based; in short: as §2
Trypanosoma cruzi [16] = assay: Antitrypanosomal activity against Trypanosoma cruzi Columbian bloodstream forms infected in C3H mouse assessed as decrease in parasite load at 50 mg/kg/day, ip administered 21 days postinfection measured on day 45; assay type: functional, organism-based
In short: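 C3H/He mice infected i.p. with 10^2 Colombian strain bloodstream forms. Treatment started at parasitemia onset (21 dpi) with daily doses for 10 treatments, 0.1 ml i.p. Parasitemia measured by the Pizzi-Brener method; n ≥ 6 parasitemic mice per group.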

Trypanosoma cruzi [17] = assay: Antitrypanosomal activity against Trypanosoma cruzi Columbian bloodstream forms infected in C3H mouse assessed as reduction in parasite-induced weight loss at 100 mg/kg/day, po administered 5 days postinfection for 10 consecutive days measured after 120 days; assay type: functional, organism-based; in short: as §1
Trypanosoma cruzi [18] = assay: Antitrypanosomal activity against Trypanosoma cruzi Columbian bloodstream forms infected in C3H mouse assessed as reduction in parasite-induced weight loss at 50 mg/kg/day, ip administered 5 days postinfection for 10 consecutive days measured after 120 days; assay type: functional, organism-based; in short: as §1
Trypanosoma cruzi [19] = assay: Antitrypanosomal activity against Trypanosoma cruzi Columbian bloodstream forms infected in C3H mouse assessed as decrease in parasite load at 50 mg/kg/day, ip p administered 5 days postinfection for 10 consecutive days measured after 120 days; assay type: functional, organism-based
Trypanosoma cruzi [20] = assay: Antitrypanosomal activity against Trypanosoma cruzi Columbian bloodstream forms infected in C3H mouse assessed as decrease in parasite load in 25 mg/kg/day, po administered 5 days postinfection for 10 consecutive days measured after 120 days; assay type: functional, organism-based
Trypanosoma cruzi [21] = assay: Antitrypanosomal activity against Trypanosoma cruzi Columbian bloodstream forms infected in C3H mouse assessed as decrease in cardiac parasite load at 100 mg/kg/day, ip administered 5 days postinfection for 10 consecutive days measured after 43 days; assay type: functional; set-up: scale not given: the % may be the effect or the level left; details: route intraperitoneal
In short: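 Male C3H/He mice infected i.p. with 5 × 10^3 Colombian strain bloodstream forms, given 100 mg/kg/day i.p. daily for 10 days. At 43 dpi, H&E-stained 3 μm heart sections scored for amastigote nests and infiltrates (>10 mononuclear cells) over at least 100 fields. Three sections each from at least three mice.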

## CC(C)Oc1cc(NC(=N)c2ccccn2)ccc1-c1ccc(-c2ccc(NC(=N)c3ccccn3)cc2OC(C)C)o1
Mus musculus [1]
  Activity: Non-toxic
Mus musculus [2]
  Activity: Non-toxic
Trypanosoma cruzi [3]
  Activity: Active
Trypanosoma cruzi [4]
  Activity: 60%
Trypanosoma cruzi [5]
  inhibition in vivo at 100 mg/kg/day: > 98%
Trypanosoma cruzi [6]
  IC50: 560 nM
Trypanosoma cruzi [7]
  IC50: 110 nM
Trypanosoma cruzi [8]
  IC50: 820 nM
Trypanosoma cruzi [9]
  IC50: 70 nM
  IC90: 220 nM
Trypanosoma cruzi [10]
  IC50: 60 nM
  IC90: 240 nM
Trypanosoma cruzi [11]
  IC50: 160 nM
  IC90: 320 nM
[12]
  CC50: > 10600 nM
Trypanosoma cruzi [13]
  Activity: Active
Mus musculus [14]
  Activity: Non-toxic
Trypanosoma cruzi [15]
  Activity: Active
Trypanosoma cruzi [16]
  Activity: inactive
Trypanosoma cruzi [17]
  Activity: inactive
Trypanosoma cruzi [18]
  Activity: Active
Trypanosoma cruzi [19]
  Activity: Active
Trypanosoma cruzi [20]
  Activity: inactive
Trypanosoma cruzi [21]
  Activity: 95%
